Experimental data gathered from unrelated publications.
Compare with care: the assays were run in different laboratories.
Effect on: cell growth or viability

O=C(N[C@@H](Cc1ccccc1)C(=O)c1c[nH]nn1)[C@H](Cc1ccccc1)NC(=O)N1CCOCC1 has a CC50 of > 64 µM (MRC-5 SV2).
COc1cccc2c1C(=O)c1c(O)c3c(c(O)c1C2=O)C[C@@](O)(C(=O)CO)C[C@@H]3O[C@H]1C[C@H](N)[C@H](O)[C@H](C)O1 has a viability of 64.9% (WI-38; MTT; 3.125 µM; 24 h).
CC1(C)CC[C@]2(C)CC[C@]3(C)[C@H]4CC=C5[C@@H](CC[C@H](O)C5(C)C)[C@]4(C)CC[C@@]3(C)[C@@H]2C1 gave an IC50 of 62.9 µM (WI-38; WST-1).
C[Si](C)(C)c1cc(C(=O)[C@H](Cc2ccccc2)NC(=O)[C@H](Cc2ccccc2)NC(=O)N2CCOCC2)no1 (single isomer, unassigned) gave a CC50 of > 64 µM (MRC-5 SV2).
O=C1CCCCC1=C1Sc2nc3ccc(S(=O)(=O)N4CCCC4)cc3nc2S1 gave a viability of 61.3% (WI-38; MTT; 50 µM; 24 h).
CCc1ncn(CC(c2c[nH]c3ccc(C)cc23)c2c[nH]c3ccc(C)cc23)c1C(=O)OC has a CC50 of > 20 µM (HaCaT; MTS; 24 h).
O=C(N[C@@H](Cc1ccccc1)C(=O)c1nc2ccccc2o1)[C@H](Cc1ccccc1)NC(=O)N1CCOCC1 has a CC50 of > 64 µM (MRC-5 SV2).
O=C(/C=C/c1ccc(O)c(O)c1)O[C@@H]1C[C@](O)(C(=O)O)C[C@@H](O)[C@H]1O gave an IC50 of 91.2 µM (WI-38; WST-1; 48 h).
The CC50 of O=c1oc2c(O)c(O)cc3c(=O)oc4c(O)c(O)cc1c4c23 is reported as > 250 µg/mL (CEM-GFP; MTT; 48 h).
With COC(=O)c1c(C)ncn1CC(c1cn(C)c2ccccc12)c1cn(C)c2ccccc12 the CC50 was > 20 µM (HaCaT; MTS; 24 h).
O=C(N[C@@H](Cc1ccccc1)C(=O)c1nccs1)[C@H](Cc1ccccc1)NC(=O)N1CCOCC1 has a CC50 of > 64 µM (MRC-5 SV2).
For CC(=O)OC1c2c(ccc3ccc(=O)oc23)OC(C)(C)C1OC(=O)C(C)(O)C(C)O (stereo not drawn), the IC50 was 89.6 µM (WI-38; WST-1).
O=C(N[C@@H](CCc1ccccc1)C(=O)c1cc(-c2ccccc2)on1)[C@H](Cc1ccccc1)NC(=O)N1CCOCC1 (single isomer, unassigned) gave a CC50 of > 64 µM (MRC-5 SV2).
With CCOC(=O)C(C(C)=O)=C1Sc2nc3ccc(S(=O)(=O)N4CCCC4)cc3nc2S1 the viability was 48.2% (WI-38; MTT; 50 µM; 24 h).
The IC50 of O=Cc1ccc(CO)o1 is reported as 78.3 µM (WI-38; WST-1; 48 h).
The CC50 of Cc1cn(CC(c2cn(C)c3ccccc23)c2cn(C)c3ccccc23)nn1 is reported as > 20 µM (HaCaT; MTS; 24 h).
For CC1(C)CC[C@]2(C)CC[C@]3(C)C(=CC[C@@H]4[C@@]5(C)CC[C@H](O)C(C)(C)[C@@H]5CC[C@]43C)[C@@H]2C1, the IC50 was 103 µM (WI-38; WST-1; 48 h).
The CC50 of COC(=O)c1c(C)ncn1CC(c1c[nH]c2ccc(C)cc12)c1c[nH]c2ccc(C)cc12 is reported as > 20 µM (HaCaT; MTS; 24 h).
With N#CC(C(=O)Nc1cccc(C(F)(F)F)c1)=C1Sc2nc3ccc(S(=O)(=O)N4CCCC4)cc3nc2S1 the viability was 67.5% (WI-38; MTT; 25 µM; 24 h).
For O=C(N[C@@H](Cc1ccccc1)C(=O)c1cn(-c2ccccc2)nn1)[C@H](Cc1ccccc1)NC(=O)N1CCOCC1 (single isomer, unassigned), the CC50 was > 64 µM (MRC-5 SV2).
For O=c1[nH]cc(F)c(=O)[nH]1, the IC50 was 63.4 µM (WI-38; WST-1; 48 h).
